Results as given in ChEMBL document CHEMBL3596123, “Identification of pyrazine-based TrkA inhibitors: design, synthesis, evaluation, and computational modeling studies” (Medchemcomm, 2014).

What was measured:
[1] = biological target: T1, High affinity nerve growth factor receptor (Homo sapiens, UniProt P04629); test: Inhibition of human recombinant TrkA at 20 uM using ATP and 5FAM tagged TrkA peptide substrate incubated for 60 mins by microfluidics assay
Procedure, shortened: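 TrkA enzyme at 2 nM, preincubated with inhibitor 60 min with shaking in HEPES kinase buffer (MgCl2, DTT, Brij-35, Tween 20), then ATP (190 µM running) and 5FAM-labelled TrkA peptide (1.5 µM) added. Run to 10–20% conversion in no-inhibitor wells. Product/substrate peaks separated by microfluidic mobility-shift read. Single point at 20 µM inhibitor, quadruplicate.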
Target sequence in this assay (P04629 33-796 limits assumed): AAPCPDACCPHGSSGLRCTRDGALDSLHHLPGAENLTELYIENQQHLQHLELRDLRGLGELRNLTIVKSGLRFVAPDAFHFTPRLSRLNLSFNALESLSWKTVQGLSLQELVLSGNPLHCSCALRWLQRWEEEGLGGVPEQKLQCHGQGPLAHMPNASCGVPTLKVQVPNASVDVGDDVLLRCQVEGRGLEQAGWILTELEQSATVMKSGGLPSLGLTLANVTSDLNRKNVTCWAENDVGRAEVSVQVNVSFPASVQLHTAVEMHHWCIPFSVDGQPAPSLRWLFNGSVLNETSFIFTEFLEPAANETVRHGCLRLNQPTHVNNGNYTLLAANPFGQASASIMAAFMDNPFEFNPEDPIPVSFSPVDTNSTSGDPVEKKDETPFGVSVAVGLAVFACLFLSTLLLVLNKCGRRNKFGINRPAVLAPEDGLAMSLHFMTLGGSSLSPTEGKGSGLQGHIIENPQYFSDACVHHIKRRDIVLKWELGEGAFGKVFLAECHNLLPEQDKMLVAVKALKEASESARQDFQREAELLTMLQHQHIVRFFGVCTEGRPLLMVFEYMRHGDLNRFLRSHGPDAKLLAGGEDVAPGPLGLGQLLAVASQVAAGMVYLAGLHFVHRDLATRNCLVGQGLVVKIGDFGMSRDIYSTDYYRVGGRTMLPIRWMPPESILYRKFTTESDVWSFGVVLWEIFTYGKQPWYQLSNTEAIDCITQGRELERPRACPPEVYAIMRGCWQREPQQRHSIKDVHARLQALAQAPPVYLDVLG

[2] = biological target: T1, High affinity nerve growth factor receptor; test: Inhibition of human recombinant TrkA using ATP and 5FAM tagged TrkA peptide substrate incubated for 60 mins by microfluidics assay
Procedure, shortened: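 TrkA enzyme at 2 nM, preincubated 60 min with inhibitor in HEPES/MgCl2/DTT kinase buffer. Reaction started with ATP 190 µM and 5FAM-TrkA peptide 1.5 µM (running). Twelve-point half-log series, 0.2 mM–0.632 nM final. Stopped at 10–20% conversion of uninhibited control. Phospho-product separated by microfluidic read. Curves fit to one-phase exponential decay, IC50 from the half-life, duplicate, mean ± SD.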
Target sequence in this assay (P04629 whole entry): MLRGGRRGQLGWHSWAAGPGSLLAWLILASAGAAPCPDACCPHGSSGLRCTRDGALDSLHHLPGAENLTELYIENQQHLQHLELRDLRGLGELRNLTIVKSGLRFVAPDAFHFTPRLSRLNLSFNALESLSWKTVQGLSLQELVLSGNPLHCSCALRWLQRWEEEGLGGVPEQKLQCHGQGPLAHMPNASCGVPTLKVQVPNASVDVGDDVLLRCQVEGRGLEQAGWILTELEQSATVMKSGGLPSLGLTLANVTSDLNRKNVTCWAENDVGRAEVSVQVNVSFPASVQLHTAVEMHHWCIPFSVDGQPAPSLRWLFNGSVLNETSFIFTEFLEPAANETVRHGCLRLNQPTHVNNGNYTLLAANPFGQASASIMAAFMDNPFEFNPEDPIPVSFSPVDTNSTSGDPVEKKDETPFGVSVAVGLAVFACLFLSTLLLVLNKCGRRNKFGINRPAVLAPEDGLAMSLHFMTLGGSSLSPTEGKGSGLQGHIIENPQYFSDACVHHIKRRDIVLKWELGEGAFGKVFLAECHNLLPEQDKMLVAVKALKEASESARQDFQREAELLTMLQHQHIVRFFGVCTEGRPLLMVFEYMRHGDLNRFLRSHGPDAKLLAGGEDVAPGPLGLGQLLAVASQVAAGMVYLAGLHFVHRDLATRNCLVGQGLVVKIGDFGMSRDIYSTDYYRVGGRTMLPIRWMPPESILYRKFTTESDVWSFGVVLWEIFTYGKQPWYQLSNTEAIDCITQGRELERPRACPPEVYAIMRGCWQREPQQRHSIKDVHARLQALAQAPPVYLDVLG

Ephrin type-B receptor 2 = biological target: T2, Ephrin type-B receptor 2 (Homo sapiens, UniProt P29323); test: Inhibition of EphB2 (unknown origin) using ATP and 5FAM tagged TrkA peptide substrate incubated for 60 mins by microfluidics assay
T2 sequence (P29323 whole entry): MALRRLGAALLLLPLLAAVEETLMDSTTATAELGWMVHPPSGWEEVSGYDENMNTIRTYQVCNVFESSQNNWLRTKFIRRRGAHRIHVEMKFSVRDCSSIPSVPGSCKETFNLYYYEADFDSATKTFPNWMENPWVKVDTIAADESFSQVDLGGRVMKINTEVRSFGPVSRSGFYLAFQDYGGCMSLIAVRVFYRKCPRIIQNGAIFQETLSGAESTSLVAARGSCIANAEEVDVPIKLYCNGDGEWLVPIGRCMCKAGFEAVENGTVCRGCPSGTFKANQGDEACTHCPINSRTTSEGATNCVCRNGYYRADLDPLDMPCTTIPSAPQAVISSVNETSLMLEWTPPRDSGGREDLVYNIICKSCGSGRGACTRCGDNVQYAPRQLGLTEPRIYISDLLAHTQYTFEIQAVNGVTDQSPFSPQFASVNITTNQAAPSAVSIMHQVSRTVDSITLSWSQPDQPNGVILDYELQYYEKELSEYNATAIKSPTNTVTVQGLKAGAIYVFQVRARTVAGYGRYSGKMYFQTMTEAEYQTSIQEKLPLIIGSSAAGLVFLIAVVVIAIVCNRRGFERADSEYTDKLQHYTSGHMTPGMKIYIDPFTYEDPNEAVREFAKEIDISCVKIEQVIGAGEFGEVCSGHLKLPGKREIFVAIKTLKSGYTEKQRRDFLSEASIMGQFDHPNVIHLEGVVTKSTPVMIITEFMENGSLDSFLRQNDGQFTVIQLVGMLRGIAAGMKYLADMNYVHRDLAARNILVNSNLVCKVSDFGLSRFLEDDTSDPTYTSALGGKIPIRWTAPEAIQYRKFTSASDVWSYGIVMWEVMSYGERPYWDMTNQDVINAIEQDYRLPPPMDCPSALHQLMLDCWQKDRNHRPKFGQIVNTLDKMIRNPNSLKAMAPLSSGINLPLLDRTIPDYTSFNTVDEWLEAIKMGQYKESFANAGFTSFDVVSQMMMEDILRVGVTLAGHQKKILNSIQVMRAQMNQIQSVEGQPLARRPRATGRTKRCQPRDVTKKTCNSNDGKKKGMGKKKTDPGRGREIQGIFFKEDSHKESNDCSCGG

[3] = biological target: Vascular endothelial growth factor receptor 2 (Homo sapiens, UniProt P35968); test: Inhibition of KDR (unknown origin) using ATP and 5FAM tagged TrkA peptide substrate incubated for 60 mins by microfluidics assay
Sequence of Vascular endothelial growth factor receptor 2 (P35968 whole entry): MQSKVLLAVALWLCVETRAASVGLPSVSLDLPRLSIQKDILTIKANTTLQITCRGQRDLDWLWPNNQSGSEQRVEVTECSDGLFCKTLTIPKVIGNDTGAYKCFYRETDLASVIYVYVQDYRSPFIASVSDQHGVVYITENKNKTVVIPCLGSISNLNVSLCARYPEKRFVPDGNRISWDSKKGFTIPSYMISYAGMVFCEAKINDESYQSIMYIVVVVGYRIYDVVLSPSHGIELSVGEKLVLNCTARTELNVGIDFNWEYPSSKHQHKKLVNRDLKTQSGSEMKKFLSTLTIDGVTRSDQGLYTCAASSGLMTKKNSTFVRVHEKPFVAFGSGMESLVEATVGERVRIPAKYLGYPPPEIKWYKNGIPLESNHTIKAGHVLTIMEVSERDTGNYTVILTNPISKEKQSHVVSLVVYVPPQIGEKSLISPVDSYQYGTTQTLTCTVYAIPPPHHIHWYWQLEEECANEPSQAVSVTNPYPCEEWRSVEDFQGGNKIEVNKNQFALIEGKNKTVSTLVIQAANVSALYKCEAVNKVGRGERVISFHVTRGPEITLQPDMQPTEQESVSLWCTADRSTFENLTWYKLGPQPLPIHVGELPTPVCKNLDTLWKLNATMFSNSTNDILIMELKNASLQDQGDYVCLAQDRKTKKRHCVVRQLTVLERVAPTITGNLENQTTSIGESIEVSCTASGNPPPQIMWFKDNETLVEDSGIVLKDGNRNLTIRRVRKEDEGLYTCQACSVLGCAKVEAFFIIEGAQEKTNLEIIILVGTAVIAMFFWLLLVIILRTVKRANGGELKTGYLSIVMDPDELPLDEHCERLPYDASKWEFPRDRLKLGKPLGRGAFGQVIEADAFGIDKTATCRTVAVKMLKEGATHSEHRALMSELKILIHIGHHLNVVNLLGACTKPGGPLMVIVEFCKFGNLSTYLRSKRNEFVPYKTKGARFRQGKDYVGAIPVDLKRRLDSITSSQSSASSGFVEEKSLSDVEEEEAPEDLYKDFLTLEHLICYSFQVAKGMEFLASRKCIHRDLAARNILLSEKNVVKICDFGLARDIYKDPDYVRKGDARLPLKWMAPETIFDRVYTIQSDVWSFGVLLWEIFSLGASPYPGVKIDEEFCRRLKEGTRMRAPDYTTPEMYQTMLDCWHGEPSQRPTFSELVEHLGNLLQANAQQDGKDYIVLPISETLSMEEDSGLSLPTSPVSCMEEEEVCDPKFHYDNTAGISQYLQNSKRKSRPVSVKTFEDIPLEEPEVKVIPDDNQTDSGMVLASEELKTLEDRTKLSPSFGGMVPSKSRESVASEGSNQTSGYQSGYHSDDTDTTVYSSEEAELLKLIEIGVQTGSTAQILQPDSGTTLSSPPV

inhibition [1] [%] | IC50 [2] [nM] | IC50 (Ephrin type-B receptor 2) [nM] | IC50 [3] [nM] | Structure (SMILES)
28.2 | – | – | – | CC(C)c1ccc(NC(=O)Nc2cccc(Oc3cncc(-c4cncnc4)n3)c2)cc1
26.9 | – | – | – | Cn1nc(C(C)(C)C)cc1NC(=O)Nc1cccc(Oc2cncc(-c3ccc(F)cc3)n2)c1
92 | 530 | – | – | Cn1cc(-c2cncc(Oc3cccc(NC(=O)Nc4cccc(C(F)(F)F)c4)c3)n2)cn1
37.2 | – | – | – | COc1ccc(-c2cncc(Oc3cccc(NC(=O)Nc4cc(C(C)(C)C)no4)c3)n2)cc1
26.8 | – | – | – | Cn1nc(C(C)(C)C)cc1NC(=O)Nc1cccc(Oc2cncc(-c3ccsc3)n2)c1
94 | 490 | – | – | Cn1nc(C(C)(C)C)cc1NC(=O)Nc1cccc(Oc2cncc(-c3ccc(S(C)(=O)=O)cc3)n2)c1
96.5 | 92 | > 2000 | – | CC(C)(C)c1cc(NC(=O)Nc2cccc(Oc3cncc(-c4ccc(S(C)(=O)=O)cc4)n3)c2)no1
96.9 | 420 | – | – | CC(C)c1ccc(NC(=O)Nc2cccc(Oc3cncc(-c4ccc(S(C)(=O)=O)cc4)n3)c2)cc1
101 | 24 | – | – | Cn1cc(-c2cncc(Oc3cccc(NC(=O)Nc4cc(C(C)(C)C)on4)c3)n2)cn1
27.1 | – | – | – | O=C(Nc1cccc(Oc2cncc(-c3ccc(F)cc3)n2)c1)Nc1cccc(C(F)(F)F)c1
86.9 | – | – | – | Cn1cc(-c2cncc(Oc3cccc(NC(=O)Nc4ccc(C(C)(C)C)cc4)c3)n2)cn1
100 | 22 | > 2000 | > 2000 | CC(C)(C)c1cc(NC(=O)Nc2cccc(Oc3cncc(-c4ccc(F)cc4)n3)c2)no1
33.8 | – | – | – | COc1ccc(-c2cncc(Oc3cccc(NC(=O)Nc4ccc(C(C)(C)C)cc4)c3)n2)cc1
96.2 | 1100 | – | – | O=C(Nc1cccc(Oc2cncc(-c3ccsc3)n2)c1)Nc1cccc(C(F)(F)F)c1
27.7 | – | – | – | CC(C)(C)c1ccc(NC(=O)Nc2cccc(Oc3cncc(-c4ccsc4)n3)c2)cc1
99.7 | 12 | – | – | Cn1cc(-c2cncc(-c3ccc(NC(=O)Nc4cc(C(C)(C)C)nn4C)cc3)n2)cn1
56.3 | – | – | – | CC(C)c1ccc(NC(=O)Nc2cccc(Oc3cncc(-c4cnn(C)c4)n3)c2)cc1
48.8 | – | – | – | Cn1cc(-c2cncc(Oc3cccc(NC(=O)Nc4cc(C(C)(C)C)no4)c3)n2)cn1
15.5 | – | – | – | COc1ccc(-c2cncc(Oc3cccc(NC(=O)Nc4cc(C(C)(C)C)nn4C)c3)n2)cc1
– | > 100000 | – | – | CC(C)(C)c1cccc(NC(=O)Nc2cccc(Oc3cncc(Cl)n3)c2)c1
49.6 | – | – | – | CC(C)(C)c1ccc(NC(=O)Nc2cccc(Oc3cncc(-c4cncnc4)n3)c2)cc1

inhibition [1] [%] | IC50 [2] [nM] | IC50 (Ephrin type-B receptor 2) [nM] | IC50 [3] [nM] | Structure (SMILES)
99.2 | 870 | – | – | CC(C)c1ccc(NC(=O)Nc2cccc(Oc3cncc(-c4ccsc4)n3)c2)cc1
98.6 | 47 | > 2000 | > 2000 | COc1ccc(-c2cncc(Oc3cccc(NC(=O)Nc4cc(C(C)(C)C)on4)c3)n2)cc1
61.1 | – | – | – | Cn1cc(-c2cncc(Oc3cccc(NC(=O)Nc4cc(C(C)(C)C)nn4C)c3)n2)cn1
– | > 100000 | – | – | CC(C)(C)c1cc(NC(=O)Nc2cccc(Oc3cncc(Cl)n3)c2)no1
98 | 380 | – | – | COc1ccc(-c2cncc(Oc3cccc(NC(=O)Nc4ccc(C(C)C)cc4)c3)n2)cc1
69 | – | – | – | CC(C)(C)c1cc(NC(=O)Nc2cccc(Oc3cncc(-c4ccsc4)n3)c2)on1
69.3 | – | – | – | O=C(Nc1cccc(Oc2cncc(-c3cncnc3)n2)c1)Nc1cccc(C(F)(F)F)c1
100 | 39 | > 2000 | > 2000 | CC(C)(C)c1cc(NC(=O)Nc2cccc(Oc3cncc(-c4ccsc4)n3)c2)no1
47.2 | – | – | – | CC(C)(C)c1cc(NC(=O)Nc2cccc(Oc3cncc(-c4ccc(F)cc4)n3)c2)on1
32.2 | – | – | – | CC(C)(C)c1ccc(NC(=O)Nc2cccc(Oc3cncc(-c4ccc(F)cc4)n3)c2)cc1
– | 3500 | – | – | O=C(Nc1cccc(Oc2cncc(Cl)n2)c1)Nc1cccc(C(F)(F)F)c1
56.9 | – | – | – | CC(C)c1ccc(NC(=O)Nc2cccc(Oc3cncc(-c4ccc(F)cc4)n3)c2)cc1
17 | – | – | – | Nc1ccc(-c2cncc(-c3ccsc3)n2)cc1
46 | – | – | – | Cn1cc(-c2cncc(-c3ccc(N)cc3)n2)cn1
90.8 | 1700 | – | – | CS(=O)(=O)c1ccc(-c2cncc(Oc3cccc(NC(=O)Nc4cccc(C(F)(F)F)c4)c3)n2)cc1
46.7 | – | – | – | CC(C)(C)c1ccc(NC(=O)Nc2cccc(Oc3cncc(-c4ccc(S(C)(=O)=O)cc4)n3)c2)cc1
79.4 | – | – | – | CC(C)(C)c1cc(NC(=O)Nc2cccc(Oc3cncc(-c4cncnc4)n3)c2)on1
77 | – | – | – | Nc1ccc(-c2cncc(-c3cncnc3)n2)cc1
47 | – | – | – | Nc1ccc(-c2cncc(Cl)n2)cc1
95.5 | 1600 | – | – | COc1ccc(-c2cncc(Oc3cccc(NC(=O)Nc4cccc(C(F)(F)F)c4)c3)n2)cc1
